Laboratory results from PubChem BioAssay AID488976 (Southern Research Specialized Biocontainment Screening …, 2010).
Activity calls are given as the source filed them.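 Rule for the calls: active = cell viability under 70% at any tested concentration, a measure not printed in our tables; inactive = the rest.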

Each compound was assayed on HEp-2 viability, ATP luminescence (assay: viability loss in uninfected HEp-2 cells – cell-based, ATP luminescence, purified and synthesized compounds, cytotoxicity control for RSV inhibitor project, dose response (AID 488976)).
Procedure, shortened: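 Assay system: HEp-2 cells without virus; Medium: DMEM/F12 cell culture medium; Controls: cell-only wells without compound; Evaluation: % viability versus median cell-only signal, CC50 via 4-parameter fit; Replication: triplicate wells per concentration; Incubation: six-day compound exposure of cells at 37 °C; Detection: luminescent CellTiter-Glo signal.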
For `Cc1ccc(NC(=O)C2CCCN2S(C)(=O)=O)c(C)c1` (configuration not stated), the CC50 was > 50 µM (inactive). `Cc1ccc(NC(=O)C2CCCN2S(=O)(=O)c2ccccc2)c(C)c1` (configuration not stated) was tested, and the CC50 was > 50 µM (inactive). With `Cc1ccc(NC(=O)C2CCCN2S(=O)(=O)c2cccc3cccnc23)c(C)c1` (configuration not stated) the CC50 was 40.5 µM. In the case of `Cc1ccc(NC(=O)C2CCCN2S(=O)(=O)c2ccc3ncccc3c2)c(C)c1` (configuration not stated), the CC50 is reported as > 50 µM (inactive). In the case of `Cc1ccc(NC(=O)C(C)NS(=O)(=O)c2cccc3cccnc23)c(C)c1` (configuration not stated), the CC50 is reported as > 50 µM (inactive). `Cc1ccc(NC(=O)C2CCCN2Cc2cccc3cccnc23)c(C)c1` (configuration not stated) showed a CC50 of 13.3 µM. With `CSc1ncccc1C(=O)Nc1nc(C)cs1` the CC50 was > 50 µM (inactive). For `Cc1ccc(NC(=O)C2CCCN2C(=O)c2cccc3cccnc23)c(C)c1` (configuration not stated), the CC50 was > 50 µM (inactive). For `Cc1ccc(NC(=O)C2CCCN2S(=O)(=O)c2cccc3ccccc23)c(C)c1` (configuration not stated), the CC50 was 17.8 µM. `Cc1csc(NC(=O)c2cccnc2)n1` was tested, and the CC50 was > 50 µM (inactive). `CSc1ncccc1C(=O)Nc1nc(C(C)(C)C)cs1` showed a CC50 of 28.7 µM. With `Cc1ccc(NC(=O)[C@H]2CCCN2S(=O)(=O)c2cccc3cccnc23)c(C)c1` the CC50 was 38 µM. In the case of `Cc1ccc(NC(=O)C2CCCN2S(=O)(=O)c2cccc3cnccc23)c(C)c1` (configuration not stated), the CC50 is reported as > 50 µM (inactive). In the case of `Cc1ccc(NC(=O)C2CCCN2C(=O)c2ccccc2)c(C)c1` (configuration not stated), the CC50 is reported as > 50 µM (inactive). In the case of `Cc1ccc(NC(=O)CNS(=O)(=O)c2cccc3cccnc23)c(C)c1`, the CC50 is reported as > 50 µM (inactive). With `Cc1ccc(NC(=O)[C@@H]2CCCN2S(=O)(=O)c2cccc3cccnc23)c(C)c1` the CC50 was 38.9 µM. With `O=C(Nc1ccc(C(F)(F)F)cc1[N+](=O)[O-])O[C@H]1[C@H](Cc2ccccc2)NS(=O)(=O)[C@H]2C[C@@H]3C=C[C@]12O3` the CC50 was 22.1 µM.
